Results from ChEMBL document CHEMBL1122623, “Activities of morphinone and N-(cyclopropylmethyl)normorphinone at opioid receptors” (J Med Chem, 1984).
Values joined by “and” are separate entries in the source; they are usually repeats but may differ in a detail not shown here. Equal entries are not always repeated. Active and inactive are the calls of the source. The calls are words filed in the database; no cut-off is given here.

Key:
Assay type in all cases: functional
Cavia porcellus = species on record: Cavia porcellus; experiment: Agonist activity in guinea pig ileum preparation
Method in brief: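 Electrically stimulated guinea pig ileum. Agonist IC50 is derived from concentration-response curves, with the number of experiments noted for each. In a separate run, tissue is depleted of functional μ receptors by preincubation with β-FNA before the agonist curve is repeated.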

Mus musculus [1] = experiment: Mice were intracerebroventricularly injected with 10 nmol and challenged with a 10 mg/kg subcutaneous dose of morphine sulfate; percentage of animals exhibiting analgesia was reported, after 0.5 hr
Mus musculus [2] = species on record: Mus musculus; experiment: Antagonist activity in mouse vas deferens preparation.
Mus musculus [3] = experiment: Mice were intracerebroventricularly injected with 10 nmol and challenged with a 10 mg/kg subcutaneous dose of morphine sulfate; percentage of animals exhibiting analgesia was reported, after 2 hr
Mus musculus [4] = experiment: analgesic activity by tail-flick procedure, after intracerebroventricular administration in mice; Compound is inactive at 10 nmol/mouse
[5] = Irreversible antagonist activity is measured from the ratio of agonist activity (IC50) to that of the control (ethylketazocine).
Method in brief: (§1)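 Electrically stimulated guinea pig ileum or mouse vas deferens. Tissue is incubated 30 min with 200 nM compound, then washed 20 times. […] Number of experiments is noted.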

Mus musculus [6] = experiment: Mice were intracerebroventricularly injected with 10 nmol and challenged with a 10 mg/kg subcutaneous dose of morphine sulfate; percentage of animals exhibiting analgesia was reported, after 24 hr
Mus musculus [7] = experiment: Analgesic activity by tail-flick procedure, after intracerebroventricular administration in mice. Compound is inactive at 10 nmol/mouse
[8] = Irreversible antagonist activity is measured from the ratio of agonist activity (IC50) to that of the control (morphine).; method in brief: as §1
Mus musculus [9] = experiment: Analgesic activity, 30 min after subcutaneous administration of the compound, in mice

SMILES	IC50 (Cavia porcellus) [nM]	IC50 (Mus musculus [2]) [nM]	Dose (Mus musculus [3]) [%]	Ratio [5]	Dose (Mus musculus [6]) [%]	also measured
CCOc1ccc2c(c1)C1(C)CCN(CC3CC3)C(C2=O)C1C (configuration not stated) [ETHYLKETAZOCINE]	1.6	–	–	–	–	–
O=C1C=CC2C3Cc4ccc(O)c5c4C2(CCN3CC2CC2)[C@H]1O5 (some centres not stated)	300	300	60	0.82	67	Dose (Mus musculus [1]): 10%; ED50 (Mus musculus [4]): inactive
CC(C)C[C@@H](NC(=O)[C@H](Cc1ccccc1)NC(=O)CNC(=O)[C@@H](C)NC(=O)[C@@H](N)Cc1ccc(O)cc1)C(=O)O [DADLE]	–	0.22	–	–	–	–
CN1CCC23c4c5ccc(O)c4O[C@H]2C(=O)C=CC3C1C5 (some centres not stated)	108	47	80	0.92	67	ED50 (Mus musculus [7]): 11.1 nM mouse-1; Ratio [8]: 0.67 and 0.68
CN1CC[C@]23c4c5ccc(O)c4O[C@H]2[C@@H](O)C=C[C@H]3[C@H]1C5 [MORPHINE]	–	–	–	–	–	ED50 (Mus musculus [9]): 2.8 nM mouse-1
